Measurements gathered from unrelated publications.
Lines come from different studies, so protocols differ.
Target: Dual specificity tyrosine-phosphorylation-regulated kinase 1A (DYRK1A, Homo sapiens, UniProt Q13627)

CN(C)C1CCN(CC#Cc2nn(C3CCCC3)c3nc(NCc4ccccc4)ncc23)C1 (stereo not drawn)
inhibition (enzyme activity; inhibitor; FRET; 10 µM): 2%

Nc1ncnc2occ(-c3ccc(NC(=O)Nc4cc(C(F)(F)F)ccc4F)cc3)c12
remaining signal (cell-free assay; 20 µM): 58%

O=C(O)c1ccc2c(c1)nc(NCCc1cccc(Cl)c1)c1ncncc12
remaining activity (enzyme activity; inhibitor; radiometric; 1 µM): 44%

C[C@@H]1CN(c2cc(-c3nn(C)c4ccc(OC5(C)CC5)cc34)ncn2)C[C@H](C)O1
remaining binding (cell-free assay; competition with immobilised ligand; 1 µM): 81%

COc1cc2ncnc(Nc3ccc(Oc4ccccc4)c(C)c3C)c2cc1OC
inhibition (enzyme activity; inhibitor; 1 µM): 1%

O=C1NC(=O)c2cc(Nc3ccc(F)cc3)c(Nc3ccc(F)cc3)cc21
remaining signal (cell-free assay; 0.5 µM): 95.6%

Cn1cnc(Br)c1C1=CN(c2ncnc3[nH]cnc23)CCS1
inhibition (enzyme activity; inhibitor; radiometric; 2 µM): 99.2%

Cn1c2c(c3ccc(Cl)c(Cl)c31)C(C#N)C(C)(C)NC2=O (stereo not drawn)
ΔTm (thermal stability; DSF; 10 µM): 3.2 °C

O=C(O)c1ccc2c(c1)nc(Nc1ccccc1)c1ccncc12
remaining activity (enzyme activity; inhibitor; radiometric; 1 µM): 6%

Cn1c2c(Cl)c(Cl)ccc2c2cc[nH]c(=O)c21
ΔTm (thermal stability; DSF; 10 µM): 2.6 °C

N#Cc1cccc(Nc2nc3cc(C(=O)O)ccc3c3cnccc23)c1
remaining activity (enzyme activity; inhibitor; radiometric; 1 µM): -1%

Cn1c2c(c3ccc(Cl)c(Cl)c31)C(C#N)C1(CCNCC1)NC2=O (racemic)
ΔTm (thermal stability; DSF; 10 µM): 2.5 °C

O=C1NC(c2ccccn2)Sc2ccccc21 (stereo not drawn)
remaining binding (cell-free assay; competition with immobilised ligand; 1 µM): 100%

CC(C)[C@H](CO)Nc1nc(Nc2cccc(Cl)c2)c2ncn(C(C)C)c2n1
remaining signal (cell-free assay; 0.5 µM): 65.4%

O=C(O)c1ccc2c(c1)nc(NCCc1cccc(F)c1)c1ccncc12
remaining activity (enzyme activity; inhibitor; radiometric; 1 µM): 8%

CN1CCC2(CC1)NC(=O)c1c(c3ccc(Cl)c(Cl)c3n1C)C2C#N (racemic)
ΔTm (thermal stability; DSF; 10 µM): 1 °C

CC(=O)N1CCC(c2ccc(C(=O)NC(=N)N)cc2C(F)(F)F)CC1
remaining binding (cell-free assay; competition with immobilised ligand; 1 µM): 74%

CCN(CC)CCNC(=O)c1c(C)[nH]c(/C=C2\C(=O)Nc3ccc(F)cc32)c1C
remaining signal (cell-free assay; 0.5 µM): 56.9%

Cc1c[nH]c2nccc(Oc3c(F)cc(Nc4cc(Cl)nc(N)n4)cc3F)c12
remaining binding (cell-free assay; competition with immobilised ligand; 0.1 µM): 88%

CCN1/C(=C/C(C)=O)Sc2ccc(OC)cc21
remaining signal (cell-free assay; 0.5 µM): 28.9%

Cc1c(NC(=O)c2cc(C(N)=O)nc3cc(F)ccc23)c(C(F)(F)F)nn1Cc1ccc(C(C)(C)C)cc1
remaining binding (cell-free assay; competition with immobilised ligand; 1 µM): 100%

COc1cc(/C=C/C(=O)CC(=O)/C=C/c2ccc(O)c(OC)c2)ccc1O
activity vs control (enzyme activity; inhibitor; 1 µM): 20%

CNc1cccc2cc(C(=O)Nc3ccc(C(=O)O)cc3)c(=O)[nH]c12
inhibition (enzyme activity; inhibitor; 10 µM): 28%

COCCOc1nc(-c2ccc(Cl)nc2)nc2c1CN(C(=O)c1ncn3ccccc13)CC2
remaining binding (cell-free assay; competition with immobilised ligand; 0.1 µM): 78%

O=C(O)c1ccc2c(c1)nc(Nc1ccc3ccccc3c1)c1ncncc12
remaining activity (enzyme activity; inhibitor; radiometric; 1 µM): -1%

O=C(O)c1cc(-c2ccc(C3CCNCC3)cc2)c2ccc(-c3ccc(C(F)(F)F)cc3)cc2c1
remaining binding (cell-free assay; competition with immobilised ligand; 1 µM): 100%

O=C(O)c1ccc2c(c1)nc(Nc1ccc(F)c(Cl)c1)c1ncncc12
remaining activity (enzyme activity; inhibitor; radiometric; 1 µM): 1%

Cc1ccc(NC(=O)c2ccc(C)c(C(F)(F)F)c2)cc1C#Cc1nn(C2CCC(O)CC2)c2ncnc(N)c12 (stereo not drawn)
remaining signal (cell-free assay; 10 µM): 95%

N#Cc1cccc(Nc2nc3cc(C(=O)O)ccc3c3cncnc23)c1
remaining activity (enzyme activity; inhibitor; radiometric; 1 µM): 3%

CC1=C(C#N)[C@@H](c2ccc3[nH]nc(C)c3c2)C(C#N)=C(c2ccc(Cl)cc2)N1
remaining binding (cell-free assay; competition with immobilised ligand; 1 µM): 100%
